KCNQ1 act: human KCNQ1 channel potentiation or activation. B-score at 10 µM. 310,000 tested, 0.35% active. CHO-K1 KCNQ1, thallium flux FluxOR fluorescence; stronger effect = higher value. AID 2648;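 active = fluorescence ratio B-score, a plate-corrected score, at least three library SD, with initial intensity B-score within 5 SD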
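assay system = KCNQ1-transfected CHO-K1 cells | medium = assay buffer with matched DMSO | probe or stimulus = depolarizing K+/Tl+ stimulus, K2SO4 and Tl2SO4 each 12.5 mM in 5x stock | dosing = single dose | incubation = dye 90 min, compound 20 min, room temperature | detection = kinetic FluxOR fluorescence, 10 s baseline plus 110 s post-stimulus | evaluation = ratio B score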
KCNQ1 block: blocks the human KCNQ1 potassium channel. P51787. CHO-K1 KCNQ1, FluxOR thallium flux fluorescence; stronger effect = higher value. B-score at 10 µM. 310,000 tested, 1.3% active. AID 2642;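 active = compounds whose thallium flux B-score, printed positive for inhibition, exceeds three library SD while starting fluorescence stays within three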;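 also: channel opened by potassium depolarization with thallium stimulus after 20 min compound exposure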
hERG rescue: compounds protecting human hERG from proarrhythmic drug block; Q12809; CHO-hERG, FluxOR thallium flux, dofetilide IC70 present; activation (rescue from dofetilide block), less the hit threshold, % at 10 µM; 310,000 tested, 0.51% active;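 active = activation above the mean of controls blocked by dofetilide plus 5 SD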;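 also: thallium influx through hERG after potassium depolarization seen as dye fluorescence rise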
Kir21 block: Kir2.1 (mouse) channel inhibition; B-score at 10 µM; P35561; HEK293-Kir2.1, FluxOR thallium flux fluorescence; stronger effect = lower value; AID 1672; 310,000 tested, 0.85% active;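 active = fluorescence ratio B-score at or below minus 3 SD of library scores, with starting-brightness B-score within 2 SD, cut at about -4.2 in these data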;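 also: channel flux triggered by added potassium and thallium sulfate stimulus; B-score of peak minus minimum fluorescence over baseline after thallium stimulus; more negative B-score means stronger Kir2.1 block with less thallium influx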
Target sequence (P35561 whole entry, looked up): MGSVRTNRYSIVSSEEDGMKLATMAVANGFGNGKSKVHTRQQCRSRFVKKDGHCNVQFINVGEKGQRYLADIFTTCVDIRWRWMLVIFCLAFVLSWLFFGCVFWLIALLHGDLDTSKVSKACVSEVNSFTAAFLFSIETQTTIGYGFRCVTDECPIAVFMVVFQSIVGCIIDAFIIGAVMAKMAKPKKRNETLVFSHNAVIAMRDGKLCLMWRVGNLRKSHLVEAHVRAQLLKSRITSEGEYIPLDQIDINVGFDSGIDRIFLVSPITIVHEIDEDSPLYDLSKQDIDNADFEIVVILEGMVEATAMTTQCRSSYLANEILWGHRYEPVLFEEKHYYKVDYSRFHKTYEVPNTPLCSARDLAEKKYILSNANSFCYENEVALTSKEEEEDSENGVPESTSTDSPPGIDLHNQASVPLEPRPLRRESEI
KCNK3 inh: human KCNK3 channel inhibition, primary screen | AID 602410 | CHO-KCNK3 thallium flux, FluxOR fluorescence; stronger effect = lower value | O14649 | B-score at 10 µM | 340,000 tested, 0.84% active;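 active = B-score under library mean minus 4 SD, starting fluorescence ratio at most library mean plus 5 SD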;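 also: more negative B-score means stronger inhibition of thallium flux through KCNK3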
KCNK9 block: inhibitors of human KCNK9 two-pore domain potassium channel. B-score at 10 µM. HEK293 KCNK9, FluxOR thallium flux fluorescence; stronger effect = lower value. Q9NPC2. 310,000 tested, 1.2% active. AID 488922;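 active = ratio B-score over 3 SD below the library mean, with starting fluorescence within 5 SD of its mean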;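 also: negative B-score means less thallium flux so channel inhibition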
KCNQ1 inh valid: human KCNQ1 channel inhibition, validation assay | shares compounds with KCNQ1 block | KCNQ1 cell line, FluxOR thallium flux fluorescence | inhibition, % at 10 µM | 1,600 tested, 93% active | AID 588353;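 active = primary screen active, with duplicate mean exceeding buffer control mean plus 3 SD of buffer wells, cut at about 28% in these data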;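 also: 0% = buffer control ratio and 100% = XE991 inhibitor control ratio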
CHO Tl flux: KCNQ1 inhibitor counter-screen hit in parental CHO cells. shares compounds with KCNQ1 block. parental CHO-K1, FluxOR thallium flux fluorescence ratio; stronger effect = lower value; zero means no signal rise above baseline. fluorescence ratio (Tl flux) at 10 µM. 1,600 tested, 21% active;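 active = mean of duplicate thallium-flux fluorescence ratios in parental host cells more than 5 SD below the buffer control mean, cut at about 0.38 in these data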;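 also: ratio is peak minus minimum fluorescence divided by baseline fluorescence; actives read low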
KCNQ1 APC inh: blocks human KCNQ1 current in automated patch clamp; shares compounds with KCNQ1 block; KCNQ1-CHO cells; calls only at 10 µM; 490 tested, 20% active; AID 624120;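 active = KCNQ1 current drop exceeding 3 SD of negative control wells, seen in both duplicate runs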;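 also: steady state current during a 2 s step from -80 to +40 mV; negative values mean current inhibition and positive values mean potentiation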
KCNQ2 inh: rat KCNQ2 inhibition in KCNQ1 inhibitor specificity screen; shares compounds with KCNQ1 block; 1,600 tested, 71% active; KCNQ2 cells, FluxOR thallium flux fluorescence; inhibition, % at 10 µM;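 active = mean percent inhibition of the KCNQ2 thallium signal more than 5 SD above the buffer-only control wells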;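 also: KCNQ2 expressed in CHO cells; 0% = buffer control wells and 100% = XE-991 inhibitor control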
KCNQ1-KCNE1 inh: KCNQ1 inhibitor that also blocks human KCNQ1/KCNE1 channel; inhibition, % at 10 µM; 1,600 tested, 77% active; shares compounds with KCNQ1 block; KCNQ1/KCNE1 cells, FluxOR thallium flux fluorescence;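 active = mean percent inhibition of duplicate wells above the buffer-only control mean plus 3 SD of those controls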;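 also: 0% = buffer only wells and 100% = XE-991 inhibitor control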
* = called active by the depositor; i = inactive; nt = not tested or not shown; + = active, no number. Only some compounds are listed: those with a hit (about 3.7% of all), similar ones and a draw of the others.

SMILES | KCNQ1 act | KCNQ1 block | hERG rescue | Kir21 block | KCNK3 inh | KCNK9 block | KCNQ1 inh valid | CHO Tl flux | KCNQ2 inh | KCNQ1-KCNE1 inh | others
CN1CCC(N(C)C(=S)NCCc2ccccc2)CC1 | i | i | -2.8 | -0.04 | i | i | nt | nt | nt | nt
Cc1ccc(-c2csc(NC(=O)CSc3nc4ccccc4c(=O)n3CCCN(C)C)n2)cc1 | i | 8* | -45.6 | -1.59 | i | i | 118.5* | 0.293* | 101.3%* | 154.0%*
CC(=O)c1ccc(NC(=S)Nc2ccc(Br)c(Cl)c2)cc1 | i | 6* | -29.4 | -0.45 | i | i | 61.0* | 0.454 | i | i
O=c1[nH]cc(I)cc1I | i | i | -6.7 | -0.69 | i | i | nt | nt | nt | nt
FC(F)(F)c1cccc(-c2nc3nc(Cl)c(Cl)nc3[nH]2)c1 | i | 8* | -15.0 | 0.09 | i | i | 52.5* | 0.535 | i | i
COc1ccc(/C=N/NC(=O)c2cc3c(ccc4ccccc43)o2)c(OC)c1 | i | 18* | -22.7 | 0.08 | i | i | 82.5* | 0.434 | 63.7%* | 170.5%*
Cc1ccc(CSCC(=O)Nc2ccccc2C(=O)O)cc1 | i | i | -4.9 | 1.28 | i | i | nt | nt | nt | nt
Fc1cccc(NC(=S)NC2CCCCCCC2)c1 | i | 8* | -6.7 | 0.55 | i | i | 105.0* | 0.466 | 74.7%* | 88.5%* | KCNQ1 APC inh=+
N[C@@H](Cc1ccccc1)C(=O)N1CCC(C(=O)N[C@@H](Cc2c[nH]c3ccccc23)C(=O)O)CC1 | i | i | -3.5 | 0.15 | i | i | nt | nt | nt | nt
CC(C)C(C)(C#N)NC(=O)COC(=O)C1CCN(S(=O)(=O)c2ccc3c(c2)OCCO3)CC1 (stereo not drawn) | nt | nt | nt | nt | i | nt | nt | nt | nt | nt
O=C(Cc1nc2ccccc2[nH]1)c1ccc(Br)cc1 | i | 6* | -12.6 | 2.67 | i | i | 51.5* | 0.463 | 72.3%* | 51.0%*
Cc1cc(OC(C)C(N)=O)nc(-c2ccccc2)n1 (stereo not drawn) | i | i | -5.7 | 1.6 | i | i | nt | nt | nt | nt
Cc1c(C(=O)Nc2c(F)cccc2F)sc2ncnc(N3CCN(c4ccccc4)CC3)c12 | i | 7* | -15.1 | 0.13 | i | i | 64.5* | 0.455 | 104.0%* | 88.0%*
COc1nc(Nc2cccc([N+](=O)[O-])c2)nc(OC)n1 | i | i | -6.5 | 1.48 | i | i | nt | nt | nt | nt
O=C(c1cnc2c(c1)COc1ccc(Cl)cc1-2)c1ccccc1O | i | i | -2.8 | -1.56 | i | i | nt | nt | nt | nt
CN(C)C(CNC(=O)c1ccc(S(=O)(=O)Nc2cccc(C(F)(F)F)c2)cc1)c1ccco1 (stereo not drawn) | i | i | -14.6 | -0.34 | i | i | nt | nt | nt | nt
CSc1ccc(S(=O)(=O)N2c3ccccc3CC2C)cc1 (stereo not drawn) | i | 6* | -9.8 | -1.02 | i | i | 104.5* | 0.434 | 99.0%* | 142.0%* | KCNQ1 APC inh=+
CSc1nnc(C)c(/C=C/Nc2ccc(Cl)cc2)n1 | i | 11* | -1.2 | -2.94 | i | i | 48.5* | 0.429 | i | 87.5%*
O=C(N/N=C\c1c(O)ccc2ccccc12)c1ccc(O)cc1 | i | i | -8.6 | -0.08 | i | i | nt | nt | nt | nt

Compound activity deposited in PubChem BioAssay by Johns Hopkins Ion Channel Center.
